This is a sample that favours compounds with a hit; in the whole collection about 3.2% have one here.
S100A4 MyoIIA: inhibitors of S100A4-myosin IIA peptide binding, primary screen, biochemical, fluorescence polarization, TAMRA-MyoIIA peptide. AID 652163, 2013. 360,000 tested, 0.14% active. inhibition, % at 10.7 µM. Protein S100-A4 (Homo sapiens), P26447;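 active = mean inhibition of at least 70% across replicates, with every replicate also reaching that level; inconclusive = mean inhibition reaches 70% but some replicates fall short; inactive = mean inhibition below 70%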
Target sequence (P26447 whole entry, looked up): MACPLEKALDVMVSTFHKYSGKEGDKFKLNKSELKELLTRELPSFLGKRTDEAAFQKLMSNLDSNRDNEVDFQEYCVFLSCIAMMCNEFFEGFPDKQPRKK
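Test system – S100A4 monomer (human) · Compound – single-point compound testing · Schedule – 5 min incubation before reading · Probe or stimulus – TAMRA-labelled myosin IIA heavy-chain peptide probe, 5 nM · Benchmarks – neutral control DMSO, positive control TFP · Medium – Calcium-containing HEPES buffer, pH 7.2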
PfHsp90 yeast 2: growth inhibition of PfHsp90-expressing yeast, primary screen, antimalarial PfHsp90 inhibitor project, S. cerevisiae, BacTiter-Glo luminescence, single point, set 2; BacTiter-Glo ATP, 48 h; yeast lacking PDR1 and PDR3 efflux regulators; inhibition, % at 9.4 µM; 310,000 tested, 0.32% active; AID 504621, 2011;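 active = every replicate shows inhibition above about 80%, whatever the replicate mean, limit read from the data; inconclusive = mean inhibition reaches the set limit but some replicate falls short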;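 note: 0% = DMSO neutral controls and 100% = 20 µM radicicol positive controls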
Ecoli rRNA inh: reduced GFP signal of wild-type E. coli, primary screen, bacterial rRNA inhibitor project, GFP/RFP fluorescence, OD600, single point; E. coli WT GFP vs humanized-ribosome RFP mutants, 24 h; hits give low values; DMSO median 0, no signal -100; GFP signal change (wild-type ribosome), % (concentration not given with the values); 350,000 tested, 1.6% active; AID 720706, 2013;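 active = significant combined selectivity score with lowered wild-type GFP, culture density cut under 30%, mutant RFP and density less affected; inactive = any of these conditions unmet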
MLL AF4-AF9 inh: inhibitors of AF4 peptide binding to AF9, primary screen, biochemical, AlphaScreen, biotin-AF4 peptide, FLAG-AF9, single point | 350,000 tested, 0.47% active | AID 651704, 2012 | inhibition, % at 10 µM;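 active = every replicate reaching a set inhibition limit, whatever the replicate mean, cut at about 25% in these data; inconclusive = mean inhibition reaches that limit but some replicates miss it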;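 note: 0% = plate neutral control median and 100% = total signal loss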
Target sequence (P42568 whole entry, looked up): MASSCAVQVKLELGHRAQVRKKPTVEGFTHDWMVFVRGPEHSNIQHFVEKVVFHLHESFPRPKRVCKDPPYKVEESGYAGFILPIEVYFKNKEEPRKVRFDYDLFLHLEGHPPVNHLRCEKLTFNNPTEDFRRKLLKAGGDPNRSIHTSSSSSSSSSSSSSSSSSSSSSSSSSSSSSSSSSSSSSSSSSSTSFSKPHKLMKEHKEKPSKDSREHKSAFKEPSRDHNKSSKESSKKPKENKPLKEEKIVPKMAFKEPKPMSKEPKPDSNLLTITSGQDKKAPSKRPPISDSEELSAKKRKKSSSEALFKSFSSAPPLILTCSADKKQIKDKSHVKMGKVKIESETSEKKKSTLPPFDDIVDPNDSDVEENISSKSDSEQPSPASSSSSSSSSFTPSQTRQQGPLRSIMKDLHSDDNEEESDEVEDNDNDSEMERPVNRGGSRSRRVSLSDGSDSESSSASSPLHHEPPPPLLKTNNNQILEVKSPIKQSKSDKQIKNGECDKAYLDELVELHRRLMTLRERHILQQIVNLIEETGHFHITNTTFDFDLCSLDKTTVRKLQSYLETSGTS
Cneo AK release: Cryptococcus neoformans cell lysis inducers, primary screen, AK release luminescence, single concentration | C. neoformans lysis, adenylate kinase release luminescence, 4 h; normalised: neutral wells 0, clomiphene wells 100 | 360,000 tested, 0.2% active | lysis activity, % at 15 µM;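 active = mean lysis activity across replicates of at least 80%, whatever share of replicates individually reach that level; inactive = mean lysis activity below 80%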
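Signal: Adenylate kinase release luminescence | Assay system: Log-phase Cryptococcus neoformans yeast cells | Input: Cells at 5 × 10^6 per mL | Buffer or medium: Fresh YPD growth medium | Compound: Single dose | Schedule: Static 4 h at 37 °C with compound, 1 h detection | Controls: Clomiphene | Read-out: Luminescence rise reflecting yeast cell lysis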
DENV2 CPE: inhibitors of DENV2 cytopathic effect, primary screen, cell-based, plate reader, single concentration; DENV2-infected cells, cytopathic effect rescue; CPE inhibition, % at 9.99 µM; 350,000 tested, 1.7% active; in the data active = CPE inhibition above about 20%, passing the limit was not always enough; inconclusive = no clear call, values can overlap the other calls; tested in BHK-21 cells;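 note: 0% = median of neutral control wells and 100% = median of positive control wells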
* = called active by the depositor; ? = inconclusive; / = not tested or not shown; ! = a repeat was not active.

SMILES	S100A4 MyoIIA	PfHsp90 yeast 2	Ecoli rRNA inh	MLL AF4-AF9 inh	Cneo AK release	DENV2 CPE
Cc1cccc(S(=O)(=O)N[C@H]2CC[C@H](CCNC(=O)CCN3CCCCC3)O[C@@H]2CO)c1	0	/	-1	-1	-2	3
O=C(NCC[C@H]1CC[C@H](NC(=O)c2ccccc2F)[C@@H](CO)O1)c1ccc2c(c1)OCO2	10	/	4	-1	-1	-3
COc1ccc(C=NNc2ccc([N+](=O)[O-])cc2S(=O)(=O)Nc2ccccc2C(=O)O)cc1OC	-3	-8	-23*	4	-7	-5
CCN(C[C@@H]1[C@@H](c2ccccc2)[C@@H](CO)N1C(C)=O)C(=O)NC(C)C	1	/	1	-3	4	7
CC(C)N(CCC(=O)c1ccc2ccccc2c1)Cc1ccccc1	-2	114*	/	-17	3	-2
CC(=O)N1[C@@H]2c3ccc(-c4ccccc4)c(=O)n3C[C@H]1[C@H](CO)[C@H]2C(=O)Nc1ccccc1	12	/	-2	-1	87*	48*
O=C(NC1CCCCC1)N[C@H]1C=C[C@@H](CC(=O)N2CCOCC2)O[C@@H]1CO	-3	/	2	-6	93*	108*
Cc1nc2ccccc2cc1C(=O)NCc1ccco1	/	-13	/	/	-4	/
Cc1csc(=O)n1CCC(=O)OCC(=O)Nc1cc([N+](=O)[O-])ccc1Cl	-4	/	-11	1	3	37*
CC(C)NC(=O)N1Cc2cc(C(=O)NC3CCCCC3)nc(-c3cccc(-c4cccnc4)c3)c2[C@@H]1CCO	-6	/	-40*!	12	/	4
CCCNC(=O)N1CC2(CN(Cc3cccc(OC)c3)C2)c2c([nH]c3cc(OC)ccc23)[C@H]1CO	11	/	-3	36*	/	1
CCCC[C@@H](O)C1=C(COc2ccccc2)C[C@H]2C(=O)N(Cc3ccccc3)C(=O)[C@H]2[C@H]1CO	-34	/	/	0	-10	11
COc1ccc(OCCCC(=O)Nc2cccc([N+](=O)[O-])c2)cc1	/	9	/	/	-3	/
C/C=C/c1ccc([C@H]2[C@@H](CO)N(C(=O)C3CCC3)[C@@H]2CNC(=O)NC(C)C)cc1	-5	/	-3	-1	/	80*
CC1(C)c2ccccc2C(=O)c2ccccc21	-13	8	-22*	4	0	6
CC=Cc1ccc2n(c1=O)C[C@@H]1[C@@H](CO)[C@H](C(=O)N(C)C)[C@H]2N1C(=O)c1ccccc1 (mixture of isomers)	-22	/	1	-1	-1	3
COCc1cc(/C=N\NC(=O)COc2ccc(Cl)cc2)ccc1OC	/	30	/	/	/	/
CCCCC1=CC2=CC(=O)C(C)(OC(=O)CC)C(=O)C2=CN1c1ccc(OC)cc1 (configuration not stated)	5	/	13	6	0	-2
Cc1cccc2c(=O)cc(C)n(CC(N)=O)c12	-9	17	-28*	/	/	0
O=C(Nc1nccs1)C(F)(F)C(F)(F)C(F)(F)C(=O)Nc1nccs1	3	-8	-27*	-4	0	4
O=C1c2cc([N+](=O)[O-])ccc2-c2ncccc21	-4	-32	-12	4	/	51*
C=CCn1c(C)cc(C(=O)CSc2nnc(NCc3ccccc3)s2)c1C	/	111*	/	/	-1	/
COc1ccc(/C=C2\SC(=O)N(CC(=O)Nc3cccnc3)C2=O)cc1OC	-20	-3	-5	2	-1	23*
C[C@@H]1CN([C@H](C)CO)C(=O)Cc2cc(N(C)C)ccc2O[C@@H]1CN(C)Cc1ccc(Oc2ccccc2)cc1	-1	/	-5	51*	4	8
O=C(C1CCC1)N1C[C@H]2[C@@H](c3ccccc31)[C@H](CO)N2C(=O)Cc1ccccn1	-6	/	-4	1	1	33*
SMILES	S100A4 MyoIIA	PfHsp90 yeast 2	Ecoli rRNA inh	MLL AF4-AF9 inh	Cneo AK release	DENV2 CPE
C[C@@H]1CN([C@H](C)CO)C(=O)c2cc(-c3ccc(F)cc3)cnc2O[C@@H]1CN(C)Cc1cncnc1	0	/	0	-9	-4	?
COCCNC(=O)[C@@H]1[C@@H](CO)[C@@H]2Cn3c(ccc(-c4ccc(F)cc4)c3=O)[C@H]1N2C	12	/	3	-1	2	0
COc1ccc2c(c1O)-c1ccccc1CCN(C)C2	33	-31	3	-1	0	-12
Cc1noc(C)c1NC(=O)N(C)C[C@@H]1Oc2cc(C#CCC3CCCC3)ccc2S(=O)(=O)N([C@@H](C)CO)C[C@@H]1C	-6	/	-6	29*	-2	1
CS(=O)(=O)Nc1ccc2c(c1)[C@H]1C[C@H](CC(=O)NCC3CC3)O[C@H](CO)[C@H]1O2	13	/	1	-2	-3	11
C[C@H](CO)N1C[C@H](C)[C@@H](CN(C)CC2CCCCC2)Oc2ccc(NS(=O)(=O)c3cn(C)cn3)cc2CC1=O	-3	/	-2	0	-8	-9
O=C(c1cccnc1)N1C[C@@H]2[C@H](c3ccccc31)[C@@H](CO)N2C(=O)C1CCCCC1	3	/	4	0	3	52*
COc1ccc(-c2cc(C#N)nc(NN)n2)cc1	6	-6	6	-2	1	47*
O=C(N[C@@H]1CC[C@H](CCNS(=O)(=O)c2ccccc2)O[C@@H]1CO)c1cccnc1	-2	/	1	-1	-3	-8
COc1cccc(OC)c1OCC(=O)Nc1ccc(S(=O)(=O)N2CCCC2)cc1	2	/	-34*	-2	-2	13
C[C@@H]1CN([C@@H](C)CO)C(=O)c2cc(NC(=O)CCC(F)(F)F)ccc2O[C@@H]1CN(C)S(=O)(=O)c1ccc(F)cc1	3	/	-2	-2	1	?
C[C@H](CO)N1C[C@H](C)[C@H](CN(C)C(=O)Nc2cccc3ccccc23)OCCCC[C@H](C)Oc2ccc(NS(=O)(=O)c3ccc(Cl)cc3)cc2C1=O	1	/	-8	-4	-2	9
COc1ccc(OC)c(NC(=O)COC(=O)c2c3c(nc4ccccc24)CCCC3)c1	7	45	-28*	-18	-1	0
CCCN(C)C[C@H]1Oc2cc(-c3cncnc3)ccc2S(=O)(=O)N([C@H](C)CO)C[C@H]1C	-6	/	3	-2	2	13

Screening data from PubChem BioAssay.
